# Data reported in ChEMBL document CHEMBL4371041, “Synthesis and evaluation of thieno[3,2-d]pyrimidine derivatives as novel FMS inhibitors” (Bioorg Med Chem Lett, 2019).
# Legend:
# [1] = target: Receptor-type tyrosine-protein kinase FLT3 (Homo sapiens) (UniProt P36888); test: Inhibition of recombinant human N-terminal GST-tagged FLT3 (564 to end residues) expressed in baculovirus infected Sf21 insect cells at 1 uM using Abltide as substrate in presence of [gamma-33P]-ATP or [gamma-32P]-ATP relative to control
# Angiopoietin-1 receptor = Angiopoietin-1 receptor (Homo sapiens, UniProt Q02763); test: Inhibition of recombinant human N-terminal His6-tagged Tie2 (771 to end residues) expressed in baculovirus infected Sf21 insect cells at 1 uM using Poly (Glu4-Tyr) (4:1) as substrate in presence of [gamma-33P]-ATP or [gamma-32P]-ATP relative to control
# [2] = target: Tyrosine-protein kinase JAK3 (Homo sapiens) (UniProt P52333); test: Inhibition of recombinant human N-terminal His6-tagged JAK3 (781 to end residues) expressed in baculovirus infected Sf21 insect cells at 1 uM using JAK3tide as substrate in presence of [gamma-33P]-ATP or [gamma-32P]-ATP relative to control
# [3] = AUC (0 to 7 hrs) in CD-1 mouse at 10 mg/kg, po; type: ADME, organism-based; design: time < 7 hr, dose 10 mg/kg, route oral; conditions: in vivo
# [4] = target: Ephrin type-A receptor 5 (Homo sapiens) (UniProt P54756); test: Inhibition of recombinant human N-terminal His6-tagged EphA5 (655 to 956 residues) expressed in baculovirus infected Sf21 insect cells at 1 uM using Axltide as substrate in presence of [gamma-33P]-ATP or [gamma-32P]-ATP relative to control
# Cytochrome P450 3A4 = Cytochrome P450 3A4 (Homo sapiens, UniProt P08684); test: Inhibition of CYP3A4 in human liver microsomes by LC-MS/MS analysis; type: ADME
# Summary of the method: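 Reversible CYP inhibition measured in human liver microsomes; metabolite formation quantified by LC/MS/MS.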
# MDA-MB-231 [5] = test: Antiinvasive activity against human MDA-MB-231 cells after 72 hrs by luciferase reporter-based matrigel-coated transwell assay; type: functional, cell-based
# Summary of the method: (§1)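 Invasion of luciferase-expressing MDA-MB-231 cells assessed in a system including RAW264.7 mouse macrophages, across a dose range including 1 μM; invasion read by luciferase signal relative to untreated control.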
# [6] = Half life in CD-1 mouse at 10 mg/kg, po; type: ADME, organism-based; conditions: in vivo
# [7] = target: Proto-oncogene tyrosine-protein kinase Src (Homo sapiens) (UniProt P12931); test: Inhibition of recombinant human N-terminal His6-tagged Src (1 to 530 residues) expressed in baculovirus infected Sf21 insect cells at 1 uM in presence of [gamma-33P]-ATP or [gamma-32P]-ATP relative to control
# [8] = target: Insulin-like growth factor 1 receptor (Homo sapiens) (UniProt P08069); test: Inhibition of Mg/ATP-autoactivated recombinant human N-terminal His6-tagged IGFR1 (959 to end residues) expressed in baculovirus infected Sf21 insect cells at 1 uM in presence of [gamma-33P]-ATP or [gamma-32P]-ATP relative to control
# [9] = target: Macrophage colony-stimulating factor 1 receptor (Homo sapiens, UniProt P07333); test: […] at recombinant human N-terminal His6-tagged FMS (538 to end residues) expressed in baculovirus infected Sf21 insect cells using IGF-R1tide as substrate in presence of [gamma-33P]-ATP or [gamma-32P]-ATP
# [10] = target: Voltage-gated inwardly rectifying potassium channel KCNH2 (Homo sapiens, UniProt Q12809); test: Displacement of Tracer Red from human ERG by fluorescence polarization assay
# [11] = target: Platelet-derived growth factor receptor alpha (Homo sapiens) (UniProt P16234); test: Inhibition of recombinant human N-terminal His6-tagged PDGFRalpha (550 to end residues) expressed in baculovirus infected Sf21 insect cells at 1 uM using Poly (Glu4-Tyr) (4:1) as substrate in presence of [gamma-33P]-ATP or [gamma-32P]-ATP relative to control
# [12] = Clearance in CD-1 mouse at 3 mg/kg, iv; type: ADME, organism-based; conditions: in vivo
# [13] = target: Aurora kinase B/Inner centromere protein (Homo sapiens) (UniProt Q96GD4+Q9NQS7); test: Inhibition of recombinant human full length C-terminal His6-tagged Aurora B/N-terminal GST-tagged INCENP (821 to end residues) expressed in baculovirus infected Sf21 insect cells at 1 uM in presence of [gamma-33P]-ATP or [gamma-32P]-ATP relative to control
# [14] = target: Tyrosine-protein kinase ABL1 (Homo sapiens) (UniProt P00519); test: Inhibition of recombinant human N-terminal His6-tagged Abl (27 to end residues) expressed in baculovirus infected Sf21 insect cells at 1 uM using Abltide as substrate in presence of [gamma-33P]-ATP or [gamma-32P]-ATP relative to control
# [15] = target: NUAK family SNF1-like kinase 1 (Homo sapiens) (UniProt O60285); test: Inhibition of recombinant human N-terminal His6-tagged ARK5 (2 to end residues) expressed in baculovirus infected Sf21 insect cells at 1 uM using CHKtide as substrate in presence of [gamma-33P]-ATP or [gamma-32P]-ATP relative to control
# [16] = Clearance in CD-1 mouse at 10 mg/kg, po; type: ADME, organism-based; conditions: in vivo
# [17] = target: Glycogen synthase kinase-3 alpha (Homo sapiens) (UniProt P49840); test: Inhibition of recombinant human N-terminal His6-tagged GSK3alpha (2 to end residues) expressed in baculovirus infected Sf21 insect cells at 1 uM using GSK3 substrate in presence of [gamma-33P]-ATP or [gamma-32P]-ATP relative to control
# [18] = Volume of distribution in CD-1 mouse at 10 mg/kg, po; type: ADME, organism-based; conditions: in vivo
# MDA-MB-231 [19] = test: Antiinvasive activity against human MDA-MB-231 cells at 1 uM after 72 hrs by luciferase reporter-based matrigel-coated transwell assay relative to control; type: functional; summary of the method: as §1
# [20] = target: Proto-oncogene tyrosine-protein kinase receptor Ret (Homo sapiens) (UniProt P07949); test: Inhibition of recombinant human N-terminal GST-tagged Ret (658 to end residues) expressed in baculovirus infected Sf21 insect cells at 1 uM using IFG-1Rtide as substrate in presence of [gamma-33P]-ATP or [gamma-32P]-ATP relative to control
# MDA-MB-231 [21] = test: Growth inhibition of human MDA-MB-231 cells at 5 uM after 24 hrs by MTS assay relative to control; type: functional; conditions: MDA-MB-231, 24 h, read-out: GI
# [22] = AUC (0 to 7 hrs) in CD-1 mouse at 3 mg/kg, iv; type: ADME, organism-based; design: dose 3 mg/kg, time < 7 hr, route intravenous; conditions: in vivo
# [23] = target: Tyrosine-protein kinase receptor UFO (Homo sapiens) (UniProt P30530); test: Inhibition of recombinant human N-terminal His6-tagged Axl (473 to end residues) expressed in baculovirus infected Sf21 insect cells at 1 uM using Axltide as substrate in presence of [gamma-33P]-ATP or [gamma-32P]-ATP relative to control
# Chain of Tyrosine-protein kinase receptor UFO (Homo sapiens) (P30530 whole entry): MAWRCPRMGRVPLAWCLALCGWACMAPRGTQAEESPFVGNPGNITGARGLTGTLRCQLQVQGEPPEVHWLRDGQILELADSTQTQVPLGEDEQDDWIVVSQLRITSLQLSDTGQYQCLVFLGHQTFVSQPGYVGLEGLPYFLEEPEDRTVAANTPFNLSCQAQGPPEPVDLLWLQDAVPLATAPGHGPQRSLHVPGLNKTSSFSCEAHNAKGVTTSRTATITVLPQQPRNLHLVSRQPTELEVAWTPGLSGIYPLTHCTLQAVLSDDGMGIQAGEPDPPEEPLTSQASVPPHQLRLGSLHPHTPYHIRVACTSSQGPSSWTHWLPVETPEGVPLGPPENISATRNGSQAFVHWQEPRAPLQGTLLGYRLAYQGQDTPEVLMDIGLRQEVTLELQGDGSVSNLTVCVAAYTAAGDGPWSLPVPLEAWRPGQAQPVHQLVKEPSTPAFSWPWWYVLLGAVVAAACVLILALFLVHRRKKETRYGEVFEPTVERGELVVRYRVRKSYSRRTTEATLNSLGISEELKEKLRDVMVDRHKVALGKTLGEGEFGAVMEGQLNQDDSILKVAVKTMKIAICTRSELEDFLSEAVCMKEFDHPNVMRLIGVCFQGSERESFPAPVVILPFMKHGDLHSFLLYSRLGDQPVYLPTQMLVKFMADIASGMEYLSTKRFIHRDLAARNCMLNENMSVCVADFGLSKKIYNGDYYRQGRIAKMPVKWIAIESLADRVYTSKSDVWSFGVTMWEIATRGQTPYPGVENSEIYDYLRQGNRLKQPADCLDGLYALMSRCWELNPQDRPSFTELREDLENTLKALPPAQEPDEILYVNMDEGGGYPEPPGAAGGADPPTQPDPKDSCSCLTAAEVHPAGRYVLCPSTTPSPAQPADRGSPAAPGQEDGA
# Chain of Macrophage colony-stimulating factor 1 receptor (P07333 whole entry): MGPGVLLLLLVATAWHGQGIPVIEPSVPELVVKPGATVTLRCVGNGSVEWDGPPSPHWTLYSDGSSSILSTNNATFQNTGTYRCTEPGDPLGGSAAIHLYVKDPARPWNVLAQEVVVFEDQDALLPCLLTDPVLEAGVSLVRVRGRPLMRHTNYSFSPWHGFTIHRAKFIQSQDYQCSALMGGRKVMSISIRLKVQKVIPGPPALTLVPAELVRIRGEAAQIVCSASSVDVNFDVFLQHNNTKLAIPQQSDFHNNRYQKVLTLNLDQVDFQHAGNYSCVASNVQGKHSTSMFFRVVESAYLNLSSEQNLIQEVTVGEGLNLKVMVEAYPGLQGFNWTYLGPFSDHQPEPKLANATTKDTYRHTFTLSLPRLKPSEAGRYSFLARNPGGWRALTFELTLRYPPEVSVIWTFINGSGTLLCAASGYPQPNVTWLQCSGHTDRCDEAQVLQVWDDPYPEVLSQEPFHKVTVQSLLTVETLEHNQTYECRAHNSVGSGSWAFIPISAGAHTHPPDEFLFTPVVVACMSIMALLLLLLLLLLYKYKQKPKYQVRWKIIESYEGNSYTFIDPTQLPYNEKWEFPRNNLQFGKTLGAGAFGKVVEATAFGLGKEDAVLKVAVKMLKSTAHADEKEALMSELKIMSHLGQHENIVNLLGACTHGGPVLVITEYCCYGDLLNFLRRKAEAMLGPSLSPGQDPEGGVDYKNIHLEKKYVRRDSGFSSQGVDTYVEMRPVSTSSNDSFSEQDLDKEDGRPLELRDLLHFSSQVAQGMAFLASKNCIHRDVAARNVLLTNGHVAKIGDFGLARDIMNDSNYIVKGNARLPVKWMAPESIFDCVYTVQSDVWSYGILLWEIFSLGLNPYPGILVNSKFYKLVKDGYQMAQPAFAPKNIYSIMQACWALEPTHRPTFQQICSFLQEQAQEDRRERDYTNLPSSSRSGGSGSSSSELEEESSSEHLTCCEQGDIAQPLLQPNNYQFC
# Chain of Tyrosine-protein kinase ABL1 (Homo sapiens) (P00519 whole entry): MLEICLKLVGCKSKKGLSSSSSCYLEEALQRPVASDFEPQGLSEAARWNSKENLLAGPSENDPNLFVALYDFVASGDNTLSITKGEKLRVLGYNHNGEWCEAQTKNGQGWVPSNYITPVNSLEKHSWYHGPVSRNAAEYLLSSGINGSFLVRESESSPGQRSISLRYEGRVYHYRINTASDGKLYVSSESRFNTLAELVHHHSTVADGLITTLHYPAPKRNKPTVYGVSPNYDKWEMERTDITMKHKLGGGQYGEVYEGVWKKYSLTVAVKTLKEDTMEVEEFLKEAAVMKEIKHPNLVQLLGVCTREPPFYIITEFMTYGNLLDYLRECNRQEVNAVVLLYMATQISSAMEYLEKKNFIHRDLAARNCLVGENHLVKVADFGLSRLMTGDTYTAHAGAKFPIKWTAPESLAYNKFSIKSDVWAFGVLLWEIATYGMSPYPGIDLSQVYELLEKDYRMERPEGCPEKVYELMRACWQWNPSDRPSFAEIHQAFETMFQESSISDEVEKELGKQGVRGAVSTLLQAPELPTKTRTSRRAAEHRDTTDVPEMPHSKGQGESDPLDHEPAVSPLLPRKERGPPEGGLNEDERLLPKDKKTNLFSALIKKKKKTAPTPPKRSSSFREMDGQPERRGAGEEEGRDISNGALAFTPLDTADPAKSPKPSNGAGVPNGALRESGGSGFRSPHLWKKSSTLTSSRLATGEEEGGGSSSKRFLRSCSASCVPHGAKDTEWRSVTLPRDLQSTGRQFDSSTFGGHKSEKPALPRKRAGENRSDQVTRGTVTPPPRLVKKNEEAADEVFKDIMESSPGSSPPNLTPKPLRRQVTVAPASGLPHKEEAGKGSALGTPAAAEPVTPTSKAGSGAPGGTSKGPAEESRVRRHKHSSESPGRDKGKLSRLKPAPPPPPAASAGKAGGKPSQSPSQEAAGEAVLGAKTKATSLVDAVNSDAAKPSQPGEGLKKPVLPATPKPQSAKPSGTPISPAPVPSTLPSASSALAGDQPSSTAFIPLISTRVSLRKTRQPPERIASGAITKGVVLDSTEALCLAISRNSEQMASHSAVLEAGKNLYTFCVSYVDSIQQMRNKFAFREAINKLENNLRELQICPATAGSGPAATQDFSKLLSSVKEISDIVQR
# Chain of Angiopoietin-1 receptor (Q02763 whole entry): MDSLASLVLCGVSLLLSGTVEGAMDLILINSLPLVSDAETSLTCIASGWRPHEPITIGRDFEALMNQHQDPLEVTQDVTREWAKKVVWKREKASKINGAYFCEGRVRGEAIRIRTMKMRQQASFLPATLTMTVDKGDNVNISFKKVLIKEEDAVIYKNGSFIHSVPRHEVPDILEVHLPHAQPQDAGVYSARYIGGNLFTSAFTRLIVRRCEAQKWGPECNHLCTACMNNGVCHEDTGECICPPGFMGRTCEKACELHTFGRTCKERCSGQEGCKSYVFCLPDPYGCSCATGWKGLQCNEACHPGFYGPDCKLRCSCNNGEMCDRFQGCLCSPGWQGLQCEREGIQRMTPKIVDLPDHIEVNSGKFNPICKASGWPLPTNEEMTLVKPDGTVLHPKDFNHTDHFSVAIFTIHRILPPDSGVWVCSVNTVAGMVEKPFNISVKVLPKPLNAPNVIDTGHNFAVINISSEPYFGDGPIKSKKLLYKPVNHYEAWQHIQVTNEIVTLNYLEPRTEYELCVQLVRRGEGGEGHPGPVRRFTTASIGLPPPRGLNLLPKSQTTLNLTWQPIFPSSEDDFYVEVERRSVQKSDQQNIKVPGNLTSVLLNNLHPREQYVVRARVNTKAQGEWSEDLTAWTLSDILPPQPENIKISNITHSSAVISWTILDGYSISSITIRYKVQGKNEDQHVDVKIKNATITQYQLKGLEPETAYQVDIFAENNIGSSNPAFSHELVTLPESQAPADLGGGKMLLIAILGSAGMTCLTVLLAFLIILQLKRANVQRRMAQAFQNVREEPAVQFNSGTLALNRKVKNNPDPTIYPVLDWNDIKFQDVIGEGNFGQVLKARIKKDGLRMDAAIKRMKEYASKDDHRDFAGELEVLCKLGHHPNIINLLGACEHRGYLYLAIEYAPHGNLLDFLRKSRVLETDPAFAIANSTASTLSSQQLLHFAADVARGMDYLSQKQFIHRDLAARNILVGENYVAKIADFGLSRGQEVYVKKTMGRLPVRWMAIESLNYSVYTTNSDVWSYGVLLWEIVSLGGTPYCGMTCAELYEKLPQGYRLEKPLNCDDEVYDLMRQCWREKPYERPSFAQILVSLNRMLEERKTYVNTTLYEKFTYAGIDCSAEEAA
# Chain of NUAK family SNF1-like kinase 1 (Homo sapiens) (O60285 whole entry): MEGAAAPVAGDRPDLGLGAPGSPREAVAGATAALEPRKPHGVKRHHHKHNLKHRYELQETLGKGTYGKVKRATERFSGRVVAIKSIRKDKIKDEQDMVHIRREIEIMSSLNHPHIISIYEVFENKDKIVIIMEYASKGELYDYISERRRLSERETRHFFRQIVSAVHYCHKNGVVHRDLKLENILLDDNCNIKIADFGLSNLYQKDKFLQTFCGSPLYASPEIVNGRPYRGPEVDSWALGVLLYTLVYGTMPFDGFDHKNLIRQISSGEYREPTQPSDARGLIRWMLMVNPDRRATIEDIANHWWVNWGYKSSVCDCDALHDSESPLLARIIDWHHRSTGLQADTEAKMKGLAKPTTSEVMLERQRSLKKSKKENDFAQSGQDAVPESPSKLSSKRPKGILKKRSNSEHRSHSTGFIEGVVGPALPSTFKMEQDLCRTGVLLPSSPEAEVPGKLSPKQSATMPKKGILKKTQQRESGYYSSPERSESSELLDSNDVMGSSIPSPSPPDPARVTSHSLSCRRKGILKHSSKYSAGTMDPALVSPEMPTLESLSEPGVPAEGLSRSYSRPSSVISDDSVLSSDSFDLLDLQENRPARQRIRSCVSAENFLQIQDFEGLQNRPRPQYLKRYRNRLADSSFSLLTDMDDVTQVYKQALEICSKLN
structure (smiles),measurement,setting,value
Cc1cccc(Cn2nc(C)c3c(NC(=O)c4csc5c(N)ncnc45)cccc32)n1,inhibition,[1],59%
same,inhibition,Angiopoietin-1 receptor,> 60%
same,inhibition,[2],6%
same,AUC(0-t) at 7 h,[3],4040 ng·h/mL
same,inhibition,[4],-9%
same,IC50,Cytochrome P450 3A4,> 20 µM
same,Activity,MDA-MB-231 [5],Dose-dependent effect
same,half-life,[6],2.6 h
same,inhibition,[7],4%
same,inhibition,[8],56%
same,IC50,[9],0.002 µM
same,IC50,[10],> 50 µM
same,inhibition,[11],2%
same,clearance,[12],15 mL/min/kg
same,inhibition,[13],-3%
same,inhibition,[14],35%
same,inhibition,[15],20%
same,CL/F,[16],33.3 mL/min/kg
same,inhibition,[17],-10%
same,Vd,[18],7.5 L/kg
same,Activity,MDA-MB-231 [19],67%
same,inhibition,[20],-2%
same,inhibition of growth at 5 µM,MDA-MB-231 [21],20%
same,AUC(0-t) at 7 h,[22],3370 ng·h/mL
same,inhibition,[23],12%
